Assay outcomes: PubChem BioAssay, several laboratories
A selection: hits, their analogues and other compounds. The true share with any hit is near 2.2%.
RanGTP-Imp inh: inhibitors of RanGTP-importin-beta interaction, primary screen, biochemical, FRET, CFP-Ran, YFP-importin-beta, homogeneous; AID 2216; cell-free CFP-Ran/YFP-importin-beta FRET ratio; hit rate 1.1% among 300,000; inhibition, % (concentration not given with the values);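 active = more than half of the replicate wells show a fall in the fluorescence ratio signal beyond about 16%, limit read from the data, passing the limit was not always enough; inconclusive = exactly half of the replicate wells pass the set limit; inactive = fewer than half of replicates pass the limit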
Runt-SMMHC FRET: inhibitors of human RUNX1 Runt domain binding to CBFb-SMMHC. AID 1434. Q01196+Q13951. inhibition, % at 20 µM. Cerulean-Runt/Venus-CBFb-SMMHC FRET ratio 530/480, 1 h. hit rate 0.74% among 220,000;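 active = mean inhibition across duplicate retests at 20 µM reaching about 50%, limit read from the data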;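 also: inhibitors lower the FRET ratio by blocking Runt binding to CBFb-SMMHC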
Target sequence (Q01196 whole entry, looked up, the tested form may be a part): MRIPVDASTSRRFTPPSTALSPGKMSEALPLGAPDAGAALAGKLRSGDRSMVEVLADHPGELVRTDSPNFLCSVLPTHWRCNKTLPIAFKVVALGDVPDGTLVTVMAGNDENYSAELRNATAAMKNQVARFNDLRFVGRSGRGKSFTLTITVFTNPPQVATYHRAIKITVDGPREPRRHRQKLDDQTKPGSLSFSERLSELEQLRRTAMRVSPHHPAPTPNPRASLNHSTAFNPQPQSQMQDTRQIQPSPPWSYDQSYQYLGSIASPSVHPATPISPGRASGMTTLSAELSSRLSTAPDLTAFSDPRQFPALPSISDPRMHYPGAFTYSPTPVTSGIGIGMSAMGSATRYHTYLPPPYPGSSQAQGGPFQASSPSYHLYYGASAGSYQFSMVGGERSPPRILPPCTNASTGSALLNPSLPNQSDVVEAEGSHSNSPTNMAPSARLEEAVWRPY
Target sequence (Q13951 whole entry, looked up, the tested form may be a part): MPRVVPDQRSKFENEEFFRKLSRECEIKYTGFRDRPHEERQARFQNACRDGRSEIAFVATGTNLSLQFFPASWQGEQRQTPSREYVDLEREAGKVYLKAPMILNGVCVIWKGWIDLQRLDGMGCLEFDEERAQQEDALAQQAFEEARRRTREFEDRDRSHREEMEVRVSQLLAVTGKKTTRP
Runt-CBFb FRET: Runt domain-CBFb interaction inhibition; hit rate 0.46% among 220,000; Cerulean-Runt/Venus-CBFb FRET ratio 530/480, 1 h; inhibition, % at 20 µM; AID 1496;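 active = inhibition over about 50% at 20 µM in the single-dose screen, limit read from the data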
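test system = Cerulean-Runt domain fusion protein, energy donor | probe or stimulus = Venus-CBFb binding partner, 100 nM | incubation = two 1 h room-temperature incubations shielded from light | detection = fluorescence energy transfer, 422 nm excitation, 530/480 nm emission | measure = loss of energy transfer signal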
PERK inh: blocks human PERK kinase. CHO PERK-DD fusion, SEAP luminescence translation reporter. Q9NZJ5. inhibition, % at 5.6 µM. AID 1416. hit rate 0.17% among 220,000;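 active = inhibition above the mean inhibition of all tested compounds plus 3 SD, set separately per screening campaign, cut at about 2.9% in these data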;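 also: PERK kinase domain activated by AP20187 dimerizer at 100 nM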
Hck Nef HTS: blocks Nef-activated human Hck kinase; P08631; Recombinant Hck-YEEI plus Nef, Z-Lyte FRET kinase assay; inhibition, % at 20 µM; hit rate 0.68% among 220,000; AID 463187;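 active = Hck-Nef kinase inhibition above about 50%, limit read from the data; inactive = inhibition below that limit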
eIF4E-4G inh: blocks eIF4E binding to eIF4G; P63073+Q04637; TR-FRET eIF4E-eIF4GI(517-606) binding, 2 h; inhibition, % at 21.7 µM; hit rate 0.37% among 220,000; AID 782;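 active = inhibition above about 30%, limit read from the data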
A number is an active result; i = inactive; ? = inconclusive; nt = no result shown; [ ] = another dose, or the depositor's remark.

SMILES	RanGTP-Imp inh	Runt-SMMHC FRET	Runt-CBFb FRET	PERK inh	Hck Nef HTS	eIF4E-4G inh
O=c1/c(=C/c2ccccn2)sc2n1CN(c1ccccc1)CN=2	i	i	i	i	i	i
Cc1ccc(Cn2c(=O)sc3ccccc3c2=O)cc1	i	i	i	i	i	i
Cc1ccc(-c2cc(C(=O)Nc3sc4c(c3C(=O)NCc3ccco3)CCC4)[nH]n2)c(O)c1	?	i	i	i	i	i
O=C(NNc1nc(N2CCOCC2)nc(N2CCOCC2)n1)Nc1ccc(Cl)cc1	i	i	i	i	i	i
O=C1Nc2ccccc2SC(c2ccccc2)C1O (stereo not drawn)	i	i	i	i	i	35.7
Cc1cc2oc(=O)cc(CSc3nc(N)cc(N)n3)c2cc1C(C)C	?	i	i	i	i	i
NC(=O)CSc1nnc(Cc2csc(Nc3ccccc3)n2)n1Cc1ccccc1	i	i	i	i	i	i
O=C(Nc1cccc(Cl)c1)NC1CC2CCC(C1)N2Cc1ccco1 (stereo not drawn)	33.5	i	i	i	i	i
Cc1ccc(NC(=O)CN(C)C(=O)CSc2nnnn2C)cc1	i	i	i	i	i	i
N#CC1=C(N)Oc2cc(N)ccc2C1c1cccnc1 (stereo not drawn)	24	i	i	i	i	i
COc1ccc(C2=Nc3nc(-c4ccccc4)cn3C(c3ccc(OC)cc3)C2)cc1 (stereo not drawn)	28	i	i	i	i	i
O=C(CN1C(=O)NC2(CCCC2)C1=O)N1CCN(S(=O)(=O)c2ccccc2[N+](=O)[O-])CC1	i	nt	nt	nt	nt	nt
Cc1cc(-c2ccccc2)nc(N(C)NC(=O)c2cccc(C(F)(F)F)c2)c1S(C)(=O)=O	i	i	i	i	i	i
COC(=O)C1=CN(C(C)C)C=C(C(=O)OC)C1c1cc(Br)c(OC)c(OC)c1	59.3	75.1	114.5	i	61.0	i
Cc1cc(N2CCCC(C(=O)Nc3cccc4ccccc34)C2)n2ncnc2n1 (stereo not drawn)	?	i	i	i	i	i
COc1ccc(C2C(C#N)=C(N)Oc3cc(N)ccc32)cc1 (stereo not drawn)	77	nt	nt	nt	nt	nt
CC(=O)n1cc(/C=N/NC(=O)c2cccc(O)c2)c2ccccc21	i	nt	nt	nt	nt	nt
CCOc1cc2nc3c4ccccc4n(C)c3nc2cc1OCC	38	i	i	i	i	i
CCOc1ccc2ncc(C(=O)c3ccc(OC)cc3)c(N3CCN(CC)CC3)c2c1	i	i	i	i	i	i
COc1ccc(Nc2c(-c3ccco3)nc3cccc(C)n23)cc1	i	i	i	i	i	i
N#CC1=C(N)Oc2cc(N)ccc2C1c1ccccc1Cl (stereo not drawn)	133	nt	nt	nt	nt	nt
O=C(O)c1cccc(-n2cccc2/C=C2/NC(=O)N(c3ccc(Cl)cc3)C2=O)c1	nt	i	i	i	82.4	70.5
CC(C)Cc1cc(C(=O)NCc2cccs2)no1	i	i	i	3.4	i	i
O=C(NCCCN1CCOCC1)c1ccc2c(=O)n(Cc3cccc(Br)c3)c(=S)[nH]c2c1	i	nt	nt	nt	nt	nt
CCCOC(=O)C1=C(C)NC2=C(C(=O)CCC2)C1c1cccs1 (stereo not drawn)	i	i	i	i	i	i
SMILES	RanGTP-Imp inh	Runt-SMMHC FRET	Runt-CBFb FRET	PERK inh	Hck Nef HTS	eIF4E-4G inh
COc1ccc(CC(=O)Nc2nc(-c3cccc([N+](=O)[O-])c3)cs2)cc1	i	i	i	i	i	i
CCOc1ccc(/C=C\C(C)=N\O)cc1	i	i	i	i	i	i
C=CC[N+](C)(C)CC(=O)OCc1ccccc1	i	i	i	i	i	i
COc1ccc(C2C(C#N)=C(N)Oc3c2sc2nc(C)cc(C)c32)cc1 (stereo not drawn)	i	i	i	i	i	i
O=c1cc(CN2CCc3ccccc32)c2ccc(O)cc2o1	43	i	i	i	i	i
Cc1nn(C)cc1S(=O)(=O)N1CCCC(C(=O)O)C1 (stereo not drawn)	i	i	i	i	i	i
COc1ccccc1C1C2=C(CC(C)(C)CC2=O)N(CC(=O)O)C2=C1C(=O)CC(C)(C)C2	164	nt	nt	nt	nt	nt
C=C(C)Cc1c(C)c(C#N)c2[nH]c3ccccc3n2c1=O	42	nt	nt	nt	nt	nt
COc1ccc(NC(=O)COC(=O)CNS(=O)(=O)c2ccccc2)cc1OC	i	i	i	i	i	i
N#Cc1cc2cc3c(cc2nc1NCCNC(=S)NCCCN1CCOCC1)OCO3	i	100	103	i	74	i
Cc1ccc2nc(/C(C#N)=C/c3ccc(O)c(O)c3)[nH]c2c1	28	nt	nt	nt	nt	nt
Cc1ccc2c(c1)c1nnc(SCC(=O)NC3CC3)nc1n2C	i	nt	nt	nt	nt	nt
CCOC(=O)/C(C#N)=C/c1c(N2CCN(CC)CC2)nc2c(C)cccn2c1=O	98.8	nt	nt	nt	nt	nt
CC(=O)N1CCc2c(sc(NC(=O)Cc3ccccc3)c2C(N)=O)C1	i	nt	nt	nt	nt	nt
O=C(Nc1ccc(NC(=O)c2cccs2)cc1)c1cccs1	i	nt	nt	nt	nt	nt
COc1cc(Cl)c(C)cc1NC(=O)CNC(C)c1ccccc1OC (stereo not drawn)	i	i	i	i	i	i
CCOC(=O)c1cnc2ccc(C(=O)OC)cc2c1Nc1ccc(C(=O)O)cc1	i	i	i	i	i	i
CCCc1nc2c(=O)n(C)c(=O)[nH]c2n1C	108.3	113.8	121.6	i	i	i
Nc1ccc(O)c2c1C(=O)c1ccccc1C2=O	i	i	i	i	i	31[fluorescence artefact?]
CC(=O)C1C(c2ccncc2)NC(=O)NC1(O)C(F)(F)F (stereo not drawn)	i	i	i	i	i	i
Cc1[nH]n(-c2ccccc2)c(=S)c1C=Nc1cccc([N+](=O)[O-])c1	i	i	i	i	i	55
CCCCn1c(-c2ccc(Cl)cc2)nc2c(=O)n(C)c(=O)[nH]c21	nt	50.2	i	i	i	i
Cc1ccc(C(=O)NC(=O)CSc2ncccc2C(=O)O)cc1	i	i	i	i	i	i
CCc1cc2c(CN(C)Cc3ccccc3F)cc(=O)oc2cc1O	53.6	nt	nt	nt	nt	nt
CCS(=O)(=O)N1Cc2ccccc2CC1C(=O)Nc1ccc(F)cc1 (stereo not drawn)	i	80.2	i	i	i	i
O=C1NN(c2ccccc2)C(=O)/C1=C/c1ccc(-c2ccc(C(=O)O)cc2)o1	i	nt	nt	nt	nt	nt
Oc1cccc(/C=N/Nc2cc(N3CCOCC3)nc(N3CCOCC3)n2)c1	i	i	i	i	i	i
Cc1ccc(C)c(NC(=O)CN(C)C(=O)c2ccc3[nH]c4c(c3c2)CC(C)CC4)c1 (stereo not drawn)	26	nt	nt	nt	nt	nt
CCN1C(=O)N(S(=O)(=O)C(F)(F)F)[C@@H](c2ccccc2)C(C(=O)OC)=C1C	34.8	i	i	nt	i	i
CCNCC(O)COCC(O)CNCC (stereo not drawn)	?	i	i	i	i	46
